Assay results as given in paper PMC2229322 (The Journal of General Physiology, 1996).

Columns and labels:
[1] = tested on: 391C Shaker K+ channel with intact N-type inactivation (Sh +); assay: N-type inactivation of intact; assay type: cell-based, Drosophila; conditions: for effect of 391C modification on N-type inactivation current: voltage jump -80 to 0 mV, 50 ms, complete modification (Fig. 2)
In short: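 Inside-out patches from HEK293 cells expressing channels with intact N-terminus, stepped -80 to 0 mV. Inactivation gate removed by internal trypsin perfusion. Traces normalised to the mean current of the last 20 ms after trypsin. Ag+ 20 nM for 2 min applied; completeness checked by pulsing at 0.25 Hz.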

[2] = tested on: 391C ShA Shaker K+ channel; assay: Rate of chemical modification of 391C; assay type: cell-based, Drosophila; conditions: MTSET
[3] = tested on: 381C ShA Shaker K+ channel; assay: Chemical modification of 381C; assay type: cell-based, Drosophila; conditions: for slope (time constant x [MTSET]) of current reduction: 381C
In short: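 Inside-out patches from transfected HEK293 cells; […] to 0 mV from -100 mV holding. Computer-controlled reagent pulses of 1 or 2 s began ~500 ms after step onset; sampled 5 kHz, filtered 1 kHz. Time axis normalised to reagent concentration; current reduction fitted to single exponentials. Frequency runs alternated -100 with 0 or +60 mV, equal time at each.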

[4] = tested on: cysteine mutants (380-398) of the S4-S5 linker, ShA Shaker K+ channel; assay: Chemical modification of cysteine mutants of the S4-S5 linker; assay type: cell-based, Drosophila; conditions: positions with large current reduction
In short: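 Cysteine-substituted channels in inside-out patches from transfected HEK293 cells, pH 7.4 solutions. Thiol reagents applied internally; completeness of modification followed by pulsing at 0.25 Hz. Conditions: MMTS 2 mM, 1 min; Ag+ 20 nM, 2 min; MTSEA 100 µM, 30 s.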

[5] = tested on: 382C ShA Shaker K+ channel; assay: Chemical modification of 382C; assay type: cell-based, Drosophila; conditions: vs 381C, toward more positive voltages (Fig. 7 C and E)
[6] = target: E395C mutant Shaker K+ channel (Drosophila melanogaster, UniProt P08510, C301S/C308S/DEL6-46/E395C/T449V); assay: Sensitivity of E395C to internal open channel blockers; assay type: cell-based; conditions: internal open channel blocker
[7] = Net charge of ball peptides; assay type: physicochemical; conditions: COOH terminal amidated, NH2 terminal positively charged
[8] = tested on: NH2-terminal deletion mutant Shaker K+ channel; conditions: ref Zagotta et al., 1990; cited from earlier work
K+ channels = assay: Test of perfusion change by TEA blockade; assay type: cell-based; conditions: internal TEA; reflects time course of solution change by perfusion system
In short: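 Rapid internal solution exchange on excised patches via a computer-controlled solenoid perfusion system. Exchange speed assessed by applying TEA.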

Shaker K+ channel = conditions: intracellular application; ref Choi et al., 1991; cited from earlier work

Compound: C[N+](C)(C)CCSS(C)(=O)=O [MTSET, [(2-trimethylammoniuin)ethyl]methanethiosulfonate]
- effect of 391C modification on N-type inactivation current [1]: parallel increase of the steady state and the peak current
- total current after modification of A391C [2]: no reduction in the total current
- voltage dependence of modification rate of 391C ([2]; Fig. 6C): higher at positive voltages
- rate of modification of 381C with rapidly switching stimulus ([3]; 50 10-ms pulses vs 5 100-ms pulses, -100 to 0 mV): about threefold faster
- slope (time constant x [MTSET]) of current reduction ([3]; MTSET, 0 mV (Fig. 7B)): 0.33 mM·s
- slope (time constant x [MTSET]) of current reduction ([3]; MTSET, -120 mV (Fig. 7B)): 2.47 mM·s
- current reduction by modification of 381C ([3]; MTSET, Fig. 7 A and B): > 80%
- reactivity of positions 389 and 397 [4]: only very slowly reactive
- shift of voltage dependence of gating and modification for 382C [5]: ~ 50 mV

Compound: Trypsin
- effect of removing the inactivation gate ([1]; 0.0025% trypsin perfused on inside-out patch (Fig. 2A)): larger non-inactivated current level

Compound: CSS(C)(=O)=O [MMTS, Methyl methanethiosulfonate]
- effect of 391C modification on N-type inactivation current [1]: increase in the steady- state current level without much change in the peak current

Compound: CCCCCCCCCC[N+](CC)(CC)CC [C10-TEA, de- cyltriethylammonium]
- affinity of E395C mutant compared with wild-type channel [6]: reduced fourfold

Compound: MAAVAGLYGLGEDRQHRKKQ [Shaker ball peptide]
- net charge [7]: +3
- reconstitution of fast inactivation by intracellular application [8]: effectively reconsti- tuted

Compound: [Ag+] [Ag+, silver]
- additional effect of 391C modification on tethered ball ([1]; Ag+ 20 nM for 2 min (Fig. 2)): additional ef- fect on the association rate
- effect of 391C modification on N-type inactivation current [1]: increase in the steady- state current level without much change in the peak current

Compound: CC[N+](CC)(CC)CCSS(C)(=O)=O [MTSTEA, [(2-triethylammonium)ethyl] methanethiosulfonate]
- effect of 391C modification on N-type inactivation current [1]: qualitatively similar results

Compound: CC[N+](CC)(CC)CC [TEA, tetraethylammonium]
- affinity of E395C mutant compared with wild-type channel [6]: reduced fourfold
- time constant of TEA blockade observed (K+ channels): ~ 10 ms
- effect on N-type inactivation (Shaker K+ channel): slows down N-type inactivation
